Assay results from ChEMBL document CHEMBL1142242, “Indanylacetic acid derivatives carrying 4-thiazolyl-phenoxy tail groups, a new class of potent PPAR alpha/gamma/delta pan agonists: synthesis, structure-activity relationship, and in vivo efficacy” (J Med Chem, 2007).
Calls of active or inactive are those of the source. The rule behind the calls is not given here.

Assays:
[1] = target: T1, Peroxisome proliferator-activated receptor alpha (Homo sapiens, UniProt Q07869); assay: Agonist activity at human PPAR alpha by FRET assay; format: functional
T1 sequence (Q07869 whole entry): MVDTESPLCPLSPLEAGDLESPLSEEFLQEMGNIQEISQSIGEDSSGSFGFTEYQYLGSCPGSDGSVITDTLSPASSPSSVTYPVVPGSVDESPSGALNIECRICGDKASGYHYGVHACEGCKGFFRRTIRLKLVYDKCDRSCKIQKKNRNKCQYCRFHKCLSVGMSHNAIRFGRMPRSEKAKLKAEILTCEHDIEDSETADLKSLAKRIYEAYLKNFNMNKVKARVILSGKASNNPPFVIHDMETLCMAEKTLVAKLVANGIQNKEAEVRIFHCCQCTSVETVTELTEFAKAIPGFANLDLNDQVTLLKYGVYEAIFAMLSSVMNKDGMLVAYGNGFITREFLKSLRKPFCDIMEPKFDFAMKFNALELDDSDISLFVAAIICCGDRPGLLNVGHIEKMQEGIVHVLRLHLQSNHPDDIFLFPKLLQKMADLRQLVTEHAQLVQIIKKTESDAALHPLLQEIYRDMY
In short: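 Human PPARα ligand binding domain (GST-tagged) association with biotin-labeled co-activator CBP; Eu-labeled anti-GST antibody and streptavidin-APC; incubated 2 h at rt in buffer with or without compound; fluorescence read at 615 or 655 nm emission, 340 nm excitation.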

[2] = target: T2, Peroxisome proliferator-activated receptor delta (Homo sapiens, UniProt Q03181); assay: Agonist activity at human PPAR delta by FRET assay; format: functional
T2 sequence (Q03181 whole entry): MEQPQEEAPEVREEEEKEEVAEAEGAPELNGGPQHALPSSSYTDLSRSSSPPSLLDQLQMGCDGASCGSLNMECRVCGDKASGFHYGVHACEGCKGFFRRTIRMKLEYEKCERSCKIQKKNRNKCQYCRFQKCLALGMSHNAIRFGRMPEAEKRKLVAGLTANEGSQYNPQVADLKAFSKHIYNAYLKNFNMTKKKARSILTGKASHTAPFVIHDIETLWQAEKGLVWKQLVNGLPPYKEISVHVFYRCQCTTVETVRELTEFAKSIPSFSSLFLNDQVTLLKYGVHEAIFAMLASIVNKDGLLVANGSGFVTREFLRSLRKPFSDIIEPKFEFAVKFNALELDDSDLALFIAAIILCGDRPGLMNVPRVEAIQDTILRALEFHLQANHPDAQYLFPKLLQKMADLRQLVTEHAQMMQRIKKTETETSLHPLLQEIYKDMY

[3] = target: T3, Peroxisome proliferator-activated receptor gamma (Mus musculus, UniProt P37238); assay: Agonist activity at PPAR gamma in mouse 3T3L1 cells assessed as increase in insulin receptor by IRBA; format: functional, cell-based, 3T3-L1
T3 sequence (P37238 whole entry): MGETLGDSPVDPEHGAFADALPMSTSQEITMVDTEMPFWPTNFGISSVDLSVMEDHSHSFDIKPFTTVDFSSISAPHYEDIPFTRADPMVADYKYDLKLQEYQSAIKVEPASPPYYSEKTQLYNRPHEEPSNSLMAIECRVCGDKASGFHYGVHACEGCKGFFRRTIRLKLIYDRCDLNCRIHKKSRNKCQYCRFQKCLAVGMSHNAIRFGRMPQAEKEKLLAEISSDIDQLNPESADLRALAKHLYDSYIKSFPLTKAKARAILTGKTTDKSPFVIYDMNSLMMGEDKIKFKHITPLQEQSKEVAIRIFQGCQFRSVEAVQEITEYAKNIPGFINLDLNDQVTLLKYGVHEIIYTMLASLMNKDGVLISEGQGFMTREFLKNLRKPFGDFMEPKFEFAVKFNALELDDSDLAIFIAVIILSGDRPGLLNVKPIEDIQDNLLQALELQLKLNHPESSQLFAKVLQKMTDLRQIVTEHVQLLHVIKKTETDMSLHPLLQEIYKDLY

Mus musculus [4] = assay: Reduction of plasma triglyceride level in male human apoA1 transgenic mouse at 10 mg/kg; format: functional, organism-based; parameters: dose 10 mg/kg
In short: (§1)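 hApoA1 transgenic mice, 6 weeks old at purchase, grouped by equal baseline plasma triglyceride; oral dosing once daily for 7 days in 0.5% methylcellulose in water; bled ~24 h after last dose; plasma triglyceride and HDLc by autoanalyzer; mean ± SEM, 6-8 mice.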

Mus musculus [5] = assay: Increase of plasma HDLc level in male human apoA1 transgenic mouse at 10 mg/kg; format: functional, organism-based; parameters: dose 10 mg/kg; in short: as §1
Mus musculus [6] = assay: Increase of plasma HDLc level in female human apoA1 transgenic mouse at 10 mg/kg; format: functional, organism-based; parameters: dose 10 mg/kg; in short: as §1

| Structure (SMILES) | EC50 [1] [nM] | EC50 [2] [nM] | EC50 [3] [nM] | Activity (Mus musculus [4]) | Activity (Mus musculus [5]) | Activity (Mus musculus [6]) |
| --- | --- | --- | --- | --- | --- | --- |
| O=C(O)C[C@@H]1CCc2cc(OCCCOc3ccc(-c4ccoc4)cc3)ccc21 | 3270 | 3.8 | 4100 | – | – | – |
| COc1cc(-c2nc(C)c(C(=O)O)s2)ccc1OCCCOc1ccc2c(c1)CC[C@H]2CC(=O)O | 10000 | 28 | 1000 | – | – | – |
| CCCc1cc(-c2nc(C(F)(F)F)cs2)ccc1OCCCOc1ccc2c(c1)CC[C@H]2CC(=O)O | 197 | 3.3 | 55 | – | – | – |
| O=C(O)C[C@@H]1CCc2cc(OCCCOc3ccc4ncoc4c3)ccc21 | > 10000 | 130 | > 10000 | – | – | – |
| CCCc1cc(-c2nc(C)c(C(C)=O)s2)ccc1OCCCOc1ccc2c(c1)CC[C@H]2CC(=O)O | 175 | 18 | 17 | – | – | – |
| O=C(O)C[C@@H]1CCc2cc(OCCCOc3ccc(-c4nc5c(s4)CCC5)cc3)ccc21 | 112 | 1.3 | 1200 | – | – | – |
| CCCc1cc(-c2nc(CO)c(C(=O)O)s2)ccc1OCCCOc1ccc2c(c1)CC[C@H]2CC(=O)O | 6490 | 12 | 891 | – | – | – |
| Cc1cccc(-c2ccc(OCCCOc3ccc4c(c3)CC[C@H]4CC(=O)O)cc2)n1 | 5260 | 2.2 | 550 | – | – | – |
| CCOc1nc(-c2ccc(OCCCOc3ccc4c(c3)CC[C@H]4CC(=O)O)c(OC)c2)sc1C | 150 | 6 | 177 | – | – | – |
| O=C(O)C[C@@H]1CCc2cc(OCCCOc3ccc(-c4ccsc4)cc3)ccc21 | > 10000 | 5.9 | 650 | – | – | – |
| CCCc1cc(-c2nc(C)c(C(=O)O)s2)ccc1OCCCOc1ccc2c(c1)CC[C@H]2CC(=O)O | 1690 | 46 | 238 | – | – | – |
| CCCc1cc(-c2nc(OCC)c(C)s2)ccc1OCCCOc1ccc2c(c1)CC[C@H]2CC(=O)O | 61 | 3.2 | 34 | – | – | – |
| CCCc1cc(-c2nc(C(C)(C)C)cs2)ccc1OCCCOc1ccc2c(c1)CC[C@H]2CC(=O)O | 87 | 11 | 18 | – | – | – |
| Cc1cc(SCc2sc(-c3ccc(C(F)(F)F)cc3)nc2C)ccc1OCC(=O)O | – | – | – | Dose-dependent effect | Dose-dependent effect | Active |
| O=C(O)C[C@@H]1CCc2cc(OCCCOc3ccc(-c4ccc5cc[nH]c5c4)cc3)ccc21 | 6600 | 1.5 | 740 | – | – | – |
| Cc1cc(-c2nc(C(F)(F)F)ns2)ccc1OCCCOc1ccc2c(c1)CC[C@H]2CC(=O)O | 520 | 3.4 | 158 | – | – | – |
| Cc1coc2cc(OCCCOc3ccc4c(c3)CC[C@H]4CC(=O)O)ccc12 | > 10000 | 8 | 1950 | – | – | – |

Further lines, with some results ahead:

| EC50 [1] [nM] | EC50 [2] [nM] | EC50 [3] [nM] | Structure (SMILES) | Activity (Mus musculus [4]) | Activity (Mus musculus [5]) | Activity (Mus musculus [6]) |
| --- | --- | --- | --- | --- | --- | --- |
| > 10000 | 18 | 3300 | C=CCc1c(OCCCOc2ccc3c(c2)CC[C@H]3CC(=O)O)ccc2[nH]ccc12 | – | – | – |
| > 10000 | 286 | 6850 | Cc1c(OCCCOc2ccc3c(c2)CC[C@H]3CC(=O)O)ccc2[nH]ccc12 | – | – | – |
| 147 | 11 | 45 | CCCc1cc(-c2nc(CC)cs2)ccc1OCCCOc1ccc2c(c1)CC[C@H]2CC(=O)O | – | – | – |
| > 10000 | 44 | > 10000 | O=C(O)C[C@@H]1CCc2cc(OCCCOc3ccccc3)ccc21 | – | – | – |
| > 10000 | 7.5 | 1670 | COc1cc(C)ccc1OCCCOc1ccc2c(c1)CC[C@H]2CC(=O)O | – | – | – |
| 755 | 3 | 69 | COc1csc(-c2ccc(OCCCOc3ccc4c(c3)CC[C@H]4CC(=O)O)c(OC)c2)n1 | – | – | – |
| 6850 | 2230 | 8700 | O=C(O)C[C@@H]1CCc2cc(OCCCOc3ccc(-n4cnnc4)cc3Cl)ccc21 | – | – | – |
| 1280 | 4.4 | 874 | CCc1csc(-c2ccc(OCCCOc3ccc4c(c3)CC[C@H]4CC(=O)O)cc2)n1 | – | – | – |
| 7500 | 14 | 700 | COc1cc(C#N)ccc1OCCCOc1ccc2c(c1)CC[C@H]2CC(=O)O | – | – | – |
| 5700 | 7.3 | 637 | N#Cc1ccc(OCCCOc2ccc3c(c2)CC[C@H]3CC(=O)O)cc1 | – | – | – |
| > 10000 | 2.4 | 1520 | CCCc1ccccc1OCCCOc1ccc2c(c1)CC[C@H]2CC(=O)O | – | – | – |
| > 10000 | 29 | > 10000 | CCCc1c(OCCCOc2ccc3c(c2)CC[C@H]3CC(=O)O)ccc2c1ccn2C | – | – | – |
| 2530 | 6.9 | 480 | CC(=O)c1sc(-c2ccc(OCCCOc3ccc4c(c3)CC[C@H]4CC(=O)O)cc2)nc1C | – | – | – |
| > 10000 | 6.6 | 940 | CCOc1ccc(OCCCOc2ccc3c(c2)CC[C@H]3CC(=O)O)cc1 | – | – | – |
| 254 | 2.5 | 65 | CCc1csc(-c2ccc(OCCCOc3ccc4c(c3)CC[C@H]4CC(=O)O)c(OC)c2)n1 | – | – | – |
| 700 | 2.7 | 1650 | CCc1ccc(OCCCOc2ccc3c(c2)CC[C@H]3CC(=O)O)c(OC)c1 | – | – | – |
| > 10000 | 6.7 | 3000 | COc1ccc(OCCCOc2ccc3c(c2)CC[C@H]3CC(=O)O)cc1 | – | – | – |
